The record followed here is paper PMC6071421 (Journal of investigative medicine : the official …, 2017).

The test concerns the target T1, FFA2 (GPR43; Ffar2) (Mus musculus, UniProt Q8VCK6).
T1 sequence (Q8VCK6 1-330): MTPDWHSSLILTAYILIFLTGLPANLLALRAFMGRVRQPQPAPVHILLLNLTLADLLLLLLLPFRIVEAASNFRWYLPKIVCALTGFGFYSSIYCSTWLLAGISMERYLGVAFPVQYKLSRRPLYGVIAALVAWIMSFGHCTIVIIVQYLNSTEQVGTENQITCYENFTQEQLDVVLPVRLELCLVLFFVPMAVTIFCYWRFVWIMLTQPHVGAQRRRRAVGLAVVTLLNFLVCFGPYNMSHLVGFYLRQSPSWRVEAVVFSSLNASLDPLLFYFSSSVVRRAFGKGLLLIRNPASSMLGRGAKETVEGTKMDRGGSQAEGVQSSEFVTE
Kind of test: Ca2+ mobilization, Fluo-8, fluorometric imaging plate reader, beta TC3 cells. The class given is cell-based. To be noted: agonist; endogenous receptor in beta TC3 cells; N = 13. In short, it runs like this:
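Mouse βTC3 β cells (express Ffar2 but not Ffar3) loaded with 5 μM Fluo-8 for 60 min at 37°C. Test compounds were added as serial dilutions, each concentration in quadruplicate, and fluorescence was read on a FLIPR. Response was delta F/f: (post-stimulation max − pre-stimulation min)/pre-stimulation min. pEC50 and Emax came from non-linear regression. Experiments were repeated in triplicate.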
On the technique in general: Calcium assays in cells follow changes in intracellular calcium, usually with a dye or a luminescent sensor.

Take `CC(=O)O` [Acetate]: the pEC50 is on record as 2.32±0.21 -log M.
